Results pooled from the literature.
Lines come from different studies, so protocols differ.
Target: Mitogen-activated protein kinase kinase kinase 20 (MAP3K20, Homo sapiens, UniProt Q9NYL2)

| SMILES | test | setting | remaining binding [%] |
| --- | --- | --- | --- |
| CN(CCCC(F)(F)F)c1nccc(-c2cnn3ncccc23)n1 | binding | 1 µM | 88 |
| CCN1CCN(Cc2ccc(C(=O)Nc3ccc(C)c(Oc4ccc5c(c4)CC(=O)N5)c3)cc2C(F)(F)F)CC1 | binding, competition with immobilised ligand | 1 µM | 100 |
| Cc1c(NC(=O)c2cc(C(N)=O)nc3cc(F)ccc23)c(C(F)(F)F)nn1Cc1ccc(C(C)(C)C)cc1 | cell-free assay, competition with immobilised ligand | 1 µM | 100 |
| COc1ccnn2ncc(-c3ccnc(N(C)C)n3)c12 | binding | 1 µM | 100 |
| CNC(=O)[C@@H]1CC[C@@H](n2c(-c3ccc4cnccc4c3)nc3ccc(C(=O)NCc4cccc(C(N)=O)c4)cc32)C1 | binding, competition with immobilised ligand | 1 µM | 100 |
| CCCOc1ccc([C@@H]2[C@@H](C(=O)O)[C@H](c3ccc4c(c3)OCO4)CN2CC(=O)Nc2c(CC)cccc2CC)cc1 | cell-free assay, competition with immobilised ligand | 1 µM | 100 |
| O=C(c1ccc(Nc2ncc(Cl)c(-c3cc4ccccc4s3)n2)cc1)N1CCC(N2CCCC2)CC1 | binding, competition with immobilised ligand | 1 µM | 48 |
| Cc1cc(C)c(-n2ccn3nc(-c4cccnc4)cc23)cc1NC(=O)c1cc(C#N)cc(S(F)(F)(F)(F)F)c1 | cell-free assay, competition with immobilised ligand | 0.1 µM | 97.5 |
| O=C(Nc1c[nH]nc1C(=O)NC1CCNCC1)c1cc(F)cc(F)c1 | binding, competition with immobilised ligand | 1 µM | 100 |
| Cc1cnc(Nc2ccc(C(=O)N3CCC(N4CCCC4)CC3)cc2)nc1-c1cc2ccccc2s1 | binding, competition with immobilised ligand | 1 µM | 43 |
| O=C(NCc1ncc(C(F)(F)F)cc1Cl)c1ccc2c(c1)C1(CCS(=O)(=O)CC1)[C@H](C1CC1)N2S(=O)(=O)c1ccc(F)cc1 | cell-free assay, competition with immobilised ligand | 1 µM | 100 |
| CN(C)c1nccc(-c2cnn3ncccc23)n1 | binding | 1 µM | 100 |
| C[C@@H](c1cccc(C#N)c1)n1cc(Cl)cc(C(N)=O)c1=N | cell-free assay, competition with immobilised ligand | 1 µM | 71 |
| CN(C)c1nccc(-c2cnc3ncccn23)n1 | binding | 1 µM | 89 |
| CN(C(=O)c1ccccc1)c1cc(N(C)c2ccc3c(c2)CCc2ccc(C(=O)NCCN4CCOCC4)cc2C3=O)ccc1F | cell-free assay, competition with immobilised ligand | 1 µM | 82 |
| Cc1cnn2ncc(-c3ccnc(N(C)C)n3)c2c1 | binding | 1 µM | 95 |
| COc1cnc(Nc2cccc(S(N)(=O)=O)c2)nc1N1CCN(c2ccccc2)C(=O)C1 | binding, competition with immobilised ligand | 1 µM | 100 |
| C[C@@H]1CCN(c2nccc(-c3cnn4ncccc34)n2)C1 | binding | 1 µM | 100 |
| CO[C@@H](C)c1c(Nc2ccc([C@@H](N(C)C(=O)C3CCS(=O)(=O)CC3)C(F)(F)F)cc2)cnc2cc(Cl)nn12 | cell-free assay, competition with immobilised ligand | 1 µM | 100 |
| FC(F)(F)Oc1cccc(-c2cnc3ccc(-c4ccncc4)nn23)c1 | binding, competition with immobilised ligand | 5 µM | 20 |
| O=C(NCCCN1CCOCC1)c1ccc(Nc2ncc(Cl)c(-c3ccc(Cl)s3)n2)cc1 | binding, competition with immobilised ligand | 1 µM | 69 |
| N[C@H]1CCN(c2nccc(-c3cnn4ncccc34)n2)C1 | binding | 1 µM | 99 |
